≈ marks a conversion by molar mass, not a printed value.
How the values were obtained:
Assay type in all cases: functional
[1] = test system: Enterococcus faecalis; experiment: Minimum inhibitory concentration against Streptococcus faecalis MGH-2 in vitro.
[2] = test system: Pseudomonas aeruginosa; experiment: Minimum inhibitory concentration against Pseudomonas aeruginosa UI-18 in vitro.
[3] = test system: Klebsiella pneumoniae; experiment: Minimum inhibitory concentration against Klebsiella pneumoniae MGH-2 in vitro.
[4] = test system: Streptococcus pneumoniae; experiment: Minimum inhibitory concentration against Streptococcus pneumoniae SV-1 in vitro.
[5] = test system: Escherichia coli; experiment: Minimum concentration needed to produce linear DNA at an intensity relative to oxolinic at 10 ug/mL in Escherichia coli H560 in vitro.
Outline: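 DNA gyrase cleavage test, run as previously described: end point is the lowest drug level (µg/mL) that yields linear DNA at a band intensity matching oxolinic acid at 10 µg/mL. Values come from duplicate or triplicate experiments and are stated as accurate to ±50%.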

[6] = test system: Escherichia coli; experiment: Minimum inhibitory concentration against Escherichia coli H560 in vitro.
[7] = test system: Streptococcus pyogenes; experiment: (§1) Minimum inhibitory concentration against Streptococcus pyogenes C203 in vitro.
[8] = test system: Providencia rettgeri; experiment: Minimum inhibitory concentration against Providencia rettgeri H1771 in vitro.
[9] = test system: Staphylococcus aureus; experiment: Minimum inhibitory concentration against Staphylococcus aureus UC-76 in vitro.
[10] = test system: Mus musculus; experiment: In vivo potency against Streptococcus pneumoniae using mouse protection assay when given orally; conditions: po, read-out: PD50
[11] = test system: Enterobacter cloacae; experiment: Minimum inhibitory concentration against Enterobacter cloacae HA 2646 in vitro.
[12] = test system: Mus musculus; experiment: In vivo potency against Staphylococcus aureus using mouse protection assay when given orally; conditions: po, read-out: PD50
[13] = test system: Mus musculus; experiment: In vivo potency against Escherichia coli vogel using mouse protection assay when given perorally; conditions: po, read-out: PD50
[14] = test system: Escherichia coli; experiment: Minimum inhibitory concentration against Escherichia coli vogel in vitro.
[15] = test system: Staphylococcus aureus; experiment: Minimum inhibitory concentration against Staphylococcus aureus H228 in vitro.
[16] = test system: Mus musculus; experiment: In vivo potency against Escherichia coli vogel using mouse protection assay when given subcutaneously; conditions: sc, read-out: PD50
[17] = test system: Streptococcus pneumoniae; experiment: In vivo potency against Streptococcus pneumoniae using mouse protection assay following s.c. administration.; conditions: sc, read-out: PD50
[18] = test system: Bacteria; experiment: as §1
[19] = test system: Staphylococcus aureus; experiment: In vivo potency against Staphylococcus aureus using mouse protection assay following p.o. administration.; conditions: po, read-out: PD50
[20] = test system: Streptococcus pneumoniae; experiment: In vivo potency against Streptococcus pneumoniae using mouse protection assay following p.o. administration.; conditions: po, read-out: PD50
[21] = test system: Staphylococcus aureus; experiment: In vivo potency against Staphylococcus aureus using mouse protection assay following s.c. administration.; conditions: sc, read-out: PD50

For NCC1CCN(c2c(F)cc3c(=O)c(C(=O)O)cn(C4CC4)c3c2F)C1 (stereo not drawn), the MIC [1] was 0.013 µg/mL (≈ 0.0358 µM), the MIC [2] was 0.2 µg/mL (≈ 0.55 µM) and the MIC [3] was 0.05 µg/mL (≈ 0.138 µM). It also gave an MIC [4] of 0.006 µg/mL (≈ 0.0165 µM), a DNA cleavage conc (gyrase) [5] of 0.25 µg/mL and an MIC [6] of 0.006 µg/mL (≈ 0.0165 µM). It also gave an MIC [7] of 0.013 µg/mL (≈ 0.0358 µM), an MIC [8] of 0.1 µg/mL (≈ 0.275 µM) and an MIC [9] of 0.003 µg/mL (≈ 0.00826 µM). For the same molecule, the ED50 [10] was 10 mg/kg, the MIC [11] was 0.05 µg/mL (≈ 0.138 µM) and the ED50 [12] was 78 mg/kg. For the same molecule, the ED50 [13] was 6 mg/kg, the MIC [14] was 0.025 µg/mL (≈ 0.0688 µM) and the MIC [15] was 0.025 µg/mL (≈ 0.0688 µM).
Molecule CNCC1CCN(c2c(F)cc3c(=O)c(C(=O)O)cn(C4CC4)c3c2F)C1 (stereo not drawn) has an MIC [1] of 0.013 µg/mL (≈ 0.0344 µM), an MIC [2] of 0.2 µg/mL (≈ 0.53 µM) and an MIC [3] of 0.05 µg/mL (≈ 0.132 µM). The MIC [4] was 0.006 µg/mL (≈ 0.0159 µM), the DNA cleavage conc (gyrase) [5] was 0.25 µg/mL and the MIC [6] was 0.006 µg/mL (≈ 0.0159 µM). It also gave an MIC [7] of 0.006 µg/mL (≈ 0.0159 µM), an MIC [8] of 0.2 µg/mL (≈ 0.53 µM) and an MIC [9] of 0.013 µg/mL (≈ 0.0344 µM). The ED50 [10] was 2 mg/kg, the MIC [11] was 0.025 µg/mL (≈ 0.0662 µM) and the ED50 [12] was 22 mg/kg. It also gave an ED50 [13] of 2 mg/kg, an MIC [14] of 0.05 µg/mL (≈ 0.132 µM) and an MIC [15] of 0.025 µg/mL (≈ 0.0662 µM).
With CNCC1CCN(c2nc3c(cc2F)c(=O)c(C(=O)O)cn3C2CC2)C1 (stereo not drawn) the ED50 [16] was 1 mg/kg, the MIC [1] was 0.2 µg/mL (≈ 0.555 µM) and the MIC [2] was 0.8 µg/mL (≈ 2.22 µM). It also gave an ED50 [17] of 11 mg/kg, an MIC [3] of 0.2 µg/mL (≈ 0.555 µM) and an MIC [4] of 0.025 µg/mL (≈ 0.0694 µM). The DNA cleavage conc (gyrase) [5] was 1 µg/mL, the MIC [6] was 0.05 µg/mL (≈ 0.139 µM) and the MIC [18] was 0.05 µg/mL (≈ 0.139 µM). It also gave an MIC [8] of 0.4 µg/mL (≈ 1.11 µM), an MIC [9] of 0.025 µg/mL (≈ 0.0694 µM) and an MIC [11] of 0.2 µg/mL (≈ 0.555 µM). For the same molecule, the ED50 [19] was 3 mg/kg, the ED50 [20] was 27 mg/kg and the ED50 [13] was 3 mg/kg. It also gave an MIC [14] of 0.1 µg/mL (≈ 0.277 µM), an ED50 [21] of 1 mg/kg and an MIC [15] of 0.2 µg/mL (≈ 0.555 µM).

Source: ChEMBL document CHEMBL1124270, “Quinolone antibacterial agents. Synthesis and structure-activity relationships of 8-substituted quinoline-3-carboxylic acids and 1,8-naphthyridine-3-carboxylic acids” (1988)
